According to ChEMBL document CHEMBL4052644, “Synthesis of novel benzylidene analogues of betulinic acid as potent cytotoxic agents” (Eur J Med Chem, 2017):

What was measured:
[1] = tested on: HCT-116; test: Growth inhibition of human HCT116 cells at 10 uM after 48 hrs by SRB assay relative to control; format: functional; details: HCT-116, 48 h, read-out: GI
How it was run: (§1)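 Primary SRB screen of every compound at a single concentration of 10 µM. Growth inhibition is expressed relative to control.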

[2] = tested on: MCF7; test: Growth inhibition of human MCF7 cells at 10 uM after 48 hrs by SRB assay relative to control; format: functional; details: MCF7, 48 h, read-out: GI; how it was run: as §1
[3] = tested on: MIA PaCa-2; test: Growth inhibition of human MIAPaCa2 at 10 uM after 48 hrs by SRB assay relative to control; format: functional; details: MIA PaCa-2, 48 h, read-out: GI; how it was run: as §1
[4] = tested on: PC-3; test: Growth inhibition of human PC3 cells at 10 uM after 48 hrs by SRB assay relative to control; format: functional; details: PC-3, 48 h, read-out: GI; how it was run: as §1
[5] = tested on: A549; test: Growth inhibition of human A549 cells at 10 uM after 48 hrs by SRB assay relative to control; format: functional; details: A549, 48 h, read-out: GI; how it was run: as §1
[6] = tested on: A549; test: Cytotoxicity against human A549 cells assessed as reduction in cell viability after 48 hrs by SRB assay; format: functional, cell-based; details: A549, 48 h
How it was run: (§2)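 SRB assay. Compounds active at 10 µM in the primary screen were retested at 1, 2.5 and 5 µM, and IC50 was calculated from these concentrations. The normal breast epithelial line fR2 was tested alongside the cancer lines.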

[7] = Selectivity index, ratio of IC50 for human FR2 cells to IC50 for human HCT116 cells; format: functional
How it was run: (§3)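 Selectivity index is the IC50 in normal breast epithelial fR2 cells divided by the IC50 in each cancer line. All IC50 values come from the SRB assay.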

[8] = tested on: HCT-116; test: Cytotoxicity against human HCT116 cells assessed as reduction in cell viability after 48 hrs by SRB assay; format: functional, cell-based; details: HCT-116, 48 h; how it was run: as §2
[9] = Selectivity index, ratio of IC50 for human FR2 cells to IC50 for human A549 cells; format: functional; how it was run: as §3
[10] = tested on: MCF7; test: Cytotoxicity against human MCF7 cells assessed as reduction in cell viability after 48 hrs by SRB assay; format: functional, cell-based; details: MCF7, 48 h; how it was run: as §2
[11] = tested on: PC-3; test: Cytotoxicity against human PC3 cells assessed as reduction in cell viability after 48 hrs by SRB assay; format: functional, cell-based; details: PC-3, 48 h; how it was run: as §2
[12] = tested on: MIA PaCa-2; test: Cytotoxicity against human MIAPaCa2 cells assessed as reduction in cell viability after 48 hrs by SRB assay; format: functional, cell-based; details: MIA PaCa-2, 48 h; how it was run: as §2
[13] = Cytotoxicity against human FR2 cells assessed as reduction in cell viability after 48 hrs by SRB assay; format: cell-based; details: FR2, 48 h; how it was run: as §2
[14] = Selectivity index, ratio of IC50 for human FR2 cells to IC50 for human PC3 cells; format: functional; how it was run: as §3
[15] = Selectivity index, ratio of IC50 for human FR2 cells to IC50 for human MCF7 cells; format: functional; how it was run: as §3

Structure (SMILES)	inhibition of growth at 10 µM [1] [%]	inhibition of growth at 10 µM [2] [%]	inhibition of growth at 10 µM [3] [%]	inhibition of growth at 10 µM [4] [%]	inhibition of growth at 10 µM [5] [%]	IC50 [6] [µM]	Ratio IC50 [7]	IC50 [8] [µM]	Ratio IC50 [9]	IC50 [10] [µM]	IC50 [11] [µM]	IC50 [12] [µM]	IC50 [13] [µM]	Ratio IC50 [14]	Ratio IC50 [15]
C=C(C)[C@@H]1CC[C@]2(C(=O)O)CC[C@]3(C)[C@H](CC[C@@H]4[C@@]5(C)C/C(=C/C=C/c6ccccc6)[C@H](O)C(C)(C)[C@@H]5CC[C@]43C)[C@@H]12	40	49	49	30	26	–	–	–	–	–	–	–	–	–	–
C=C(C)[C@@H]1CC[C@]2(C(=O)O)CC[C@]3(C)[C@H](CC[C@@H]4[C@@]5(C)C/C(=C\c6ccc(Br)o6)[C@H](O)C(C)(C)[C@@H]5CC[C@]43C)[C@@H]12	25	22	34	8	0	–	–	–	–	–	–	–	–	–	–
C=C(C)[C@@H]1CC[C@]2(C(=O)O)CC[C@]3(C)[C@H](CC[C@@H]4[C@@]5(C)C/C(=C\c6c(Cl)cccc6Cl)C(=O)C(C)(C)[C@@H]5CC[C@]43C)[C@@H]12	33	54	15	25	62	7.7	<2.003	> 10	2.359	9.07	> 10	> 10	18.2	–	–
C=C(C)[C@@H]1CC[C@]2(C(=O)O)CC[C@]3(C)[C@H](CC[C@@H]4[C@@]5(C)C/C(=C\c6cc(Br)ccc6OC)C(=O)C(C)(C)[C@@H]5CC[C@]43C)[C@@H]12	92	85	28	81	88	1.7	2.802	4.7	7.705	6.3	7.1	> 10	13.1	1.854	2.09
C=C(C)[C@@H]1CC[C@]2(C(=O)O)CC[C@]3(C)[C@H](CC[C@@H]4[C@@]5(C)C/C(=C\c6c(Cl)cccc6Cl)[C@H](O)C(C)(C)[C@@H]5CC[C@]43C)[C@@H]12	40	56	38	38	40	> 10	–	> 10	–	> 10	> 10	> 10	13.3	–	–
C=C(C)[C@@H]1CC[C@]2(C(=O)O)CC[C@]3(C)[C@H](CC[C@@H]4[C@@]5(C)CC[C@H](O)C(C)(C)[C@@H]5CC[C@]43C)[C@@H]12 [BETULINIC ACID]	42	28	26	49	40	> 10	–	> 10	–	> 10	> 10	> 10	30.1	–	–
C=C(C)[C@@H]1CC[C@]2(C(=O)O)CC[C@]3(C)[C@H](CC[C@@H]4[C@@]5(C)C/C(=C\c6ccc(Br)cc6)C(=O)C(C)(C)[C@@H]5CC[C@]43C)[C@@H]12	61	68	27	66	72	1.71	2.39	4.4	6.15	7.1	8.3	> 10	10.5	1.267	1.481
C=C(C)[C@@H]1CC[C@]2(C(=O)O)CC[C@]3(C)[C@H](CC[C@@H]4[C@@]5(C)C/C(=C\c6cc(Br)ccc6OC)[C@H](O)C(C)(C)[C@@H]5CC[C@]43C)[C@@H]12	54	67	16	7	65	2.8	1.93	5.44	3.76	5.2	> 10	> 10	10.5	–	2.025
C=C(C)[C@@H]1CC[C@]2(C(=O)O)CC[C@]3(C)[C@H](CC[C@@H]4[C@@]5(C)C/C(=C/C=C/c6ccccc6)C(=O)C(C)(C)[C@@H]5CC[C@]43C)[C@@H]12	66	84	48	71	93	3.4	2.265	5.8	3.864	7.2	7.8	> 10	13.1	1.684	1.825
C=C(C)[C@@H]1CC[C@]2(C(=O)O)CC[C@]3(C)[C@H](CC[C@@H]4[C@@]5(C)C/C(=C\c6cccc([N+](=O)[O-])c6)C(=O)C(C)(C)[C@@H]5CC[C@]43C)[C@@H]12	69	70	31	41	75	4.7	1.602	7.6	2.591	7.1	> 10	> 10	12.2	3.009	1.715
C=C(C)[C@@H]1CC[C@]2(C(=O)O)CC[C@]3(C)[C@H](CC[C@@H]4[C@@]5(C)C/C(=C\c6cccc(Br)c6)C(=O)C(C)(C)[C@@H]5CC[C@]43C)[C@@H]12	57	56	35	56	71	3.04	3.44	4.9	5.55	5.2	8.7	> 10	16.9	1.94	3.25
C=C(C)[C@@H]1CC[C@]2(C(=O)O)CC[C@]3(C)[C@H](CC[C@@H]4[C@@]5(C)C/C(=C\c6cccnc6)[C@H](O)C(C)(C)[C@@H]5CC[C@]43C)[C@@H]12	65	72	63	26	71	3.4	2.46	5.04	3.65	3.9	> 10	5.8	12.4	–	3.18
C=C(C)[C@@H]1CC[C@]2(C(=O)O)CC[C@]3(C)[C@H](CC[C@@H]4[C@@]5(C)CCC(=O)C(C)(C)[C@@H]5CC[C@]43C)[C@@H]12 [BETUNOLIC ACID]	49	43	36	43	62	5.7	–	> 10	2.838	> 10	> 10	> 10	16.2	–	–
C=C(C)[C@@H]1CC[C@]2(C(=O)O)CC[C@]3(C)[C@H](CC[C@@H]4[C@@]5(C)C/C(=C\c6ccc(F)c(Br)c6)[C@H](O)C(C)(C)[C@@H]5CC[C@]43C)[C@@H]12	57	72	40	31	65	4.9	3.064	8.4	5.253	6.4	> 10	> 10	25.7	–	4.021
C=C(C)[C@@H]1CC[C@]2(C(=O)O)CC[C@]3(C)[C@H](CC[C@@H]4[C@@]5(C)C/C(=C\c6ccsc6)[C@H](O)C(C)(C)[C@@H]5CC[C@]43C)[C@@H]12	62	79	70	35	72	> 10	–	> 10	–	1.71	> 10	> 10	11.1	–	6.461
